Published values pooled from the literature.
Target: Mitogen-activated protein kinase 12 (MAPK12, Homo sapiens, UniProt P53778)
One construct used (P53778 1-367): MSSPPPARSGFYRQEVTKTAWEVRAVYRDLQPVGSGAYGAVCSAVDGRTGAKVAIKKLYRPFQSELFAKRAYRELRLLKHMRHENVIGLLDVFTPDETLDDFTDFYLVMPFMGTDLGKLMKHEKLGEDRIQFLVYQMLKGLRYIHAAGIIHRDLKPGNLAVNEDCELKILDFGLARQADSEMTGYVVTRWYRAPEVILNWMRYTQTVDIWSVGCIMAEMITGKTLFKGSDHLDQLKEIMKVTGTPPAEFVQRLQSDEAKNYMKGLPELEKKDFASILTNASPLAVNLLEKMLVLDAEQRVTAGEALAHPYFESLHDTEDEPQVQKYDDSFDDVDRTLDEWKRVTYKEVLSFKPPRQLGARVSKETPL

SMILES	effect on	method	tested at	remaining binding
c1cncc(-c2cccc(Nc3nccc(NC4CCCCC4)n3)c2)c1	binding	competition with immobilised ligand	10 µM	84%
CCN1CCN(Cc2ccc(C(=O)Nc3ccc(C)c(Oc4ccc5c(c4)CC(=O)N5)c3)cc2C(F)(F)F)CC1	binding	competition with immobilised ligand	1 µM	100%
COc1cnc(Nc2cccc(S(N)(=O)=O)c2)nc1N1CCN(c2ccccc2)CC1	binding	competition with immobilised ligand	1 µM	91%
CN(c1ccnc(CNc2nc(Nc3ccc4c(c3)CC(=O)N4)ncc2C(F)(F)F)n1)S(C)(=O)=O	cell-free assay	competition with immobilised ligand	1 µM	58%
O=C(c1ccc(Nc2ncc(Cl)c(-c3ccc(Cl)s3)n2)cc1)N1CCC(N2CCCC2)CC1	binding	competition with immobilised ligand	1 µM	100%
F[C@@H]1CCN(c2nccc(-c3cnn4ncccc34)n2)C1	binding		1 µM	100%
Cn1cc(Cl)c2c(Oc3c(F)cc(Nc4cc(Cl)nc(N)n4)cc3F)ccnc21	cell-free assay	competition with immobilised ligand	0.1 µM	100%
Cc1cnc(Nc2ccc(C(=O)N3CCC(N4CCCC4)CC3)cc2)nc1-c1cc2ccccc2s1	binding	competition with immobilised ligand	1 µM	81%
O=C(Nc1cnc(Oc2ccc(F)cc2)nc1)N1CCc2ncccc2[C@@H]1c1ccc(F)cc1	cell-free assay	competition with immobilised ligand	1 µM	96%
CN(c1nccc(-c2cnn3ncccc23)n1)C1CC1	binding		1 µM	100%
C[C@@H]1CN(c2cc(-c3n[nH]c4ccc(OC5(C)CC5)cc34)ncn2)C[C@H](C)O1	cell-free assay	competition with immobilised ligand	0.1 µM	96%
C[C@@H](c1ccc(-n2cnc3c(N)ncnc32)cc1)N1CCc2nn(C)c(Cc3ccccc3)c2C1=O	binding	competition with immobilised ligand	0.1 µM	90%
CN(C)c1nccc(-c2cnn3ncccc23)n1	binding		1 µM	60%
Cc1cc(NC(=O)c2cccc(S(F)(F)(F)(F)F)c2)cc(-n2ccn3nc(-c4cccnc4)cc23)c1	cell-free assay	competition with immobilised ligand	1 µM	41.7%
O=C(NCC1CCOCC1)c1n[nH]cc1NC(=O)c1c(F)cccc1F	binding	competition with immobilised ligand	1 µM	100%
Cc1cnn2ncc(-c3ccnc(N(C)C)n3)c2c1	binding		1 µM	85%
O=C(c1ccc(Nc2ncc(Cl)c(-c3cc4ccccc4s3)n2)cc1)N1CCC(N2CCCC2)CC1	binding	competition with immobilised ligand	1 µM	86%
C[C@@H]1CCN(c2nccc(-c3cnn4ncccc34)n2)C1	binding		1 µM	47%
COc1cnc(Nc2cccc(S(N)(=O)=O)c2)nc1N1CCN(c2ccccc2)C(=O)C1	binding	competition with immobilised ligand	1 µM	100%
Cc1cc(Nc2nccc(C)n2)cc(-c2cnc([C@@]3(O)CC[C@H](C(=O)O)C(C)(C)C3)s2)c1	binding	competition with immobilised ligand	1 µM	31.2%
N[C@H]1CCN(c2nccc(-c3cnn4ncccc34)n2)C1	binding		1 µM	86%
